From publication PMC5956897 (Journal of inorganic biochemistry, 2018)

Tests used:
[1] = test system: MDA-MB-231 cells; test: Intracellular ROS detection with DCFH2-DA by flow cytometry; assay type: cell-based
Method in brief: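 Cells were seeded at 2.0 × 10⁵ per well and incubated overnight. They were treated for 2 h with test compound (50 μM) in phenol-red-free EMEM with 0.1% DMSO; the H₂O₂ control in PBS ran for 10 min. After PBS washes, cells took up DCFH₂-DA (30 μM) in warm PBS. They were detached with trypsin/EDTA, held on ice, and read by flow cytometry (488 nm excitation, 530/30 nm) within 1 h. n=3, mean ± SDM.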

[2] = test system: MDA-MB-231 cells; test: Cell cycle analysis; assay type: cell-based; details: MDA-MB-231, 10 μM, 12 h
[3] = test system: MEL cells; test: Spectrophotometric hemoglobin quantitation in induced MEL cells; assay type: cell-based, murine

Structure (SMILES) | ROS/RNS levels (DCF fluorescence) compared to untreated control ([1]; MDA-MB-231, 50 μM, 2 h) | G0/1 accumulation (cell cycle arrest) [2] | effect on hemoglobin production ([3]; 0.5 μM or 5 μM, 72 h, without SA) | decrease in intracellular hemoglobin concentrations ([3]; 72 h, without SA, statistically significant) | change in intracellular Hb concentrations ([3]; with succinylacetone (SA, 1 mM), normalized data) | DCF response compared to untreated control ([1]; MDA-MB-231, positive control in PBS, 10 min)
O=C(N/N=C/c1ccccc1O)c1ccncc1 [SIH, salicyl isonicotinoyl hydrazone] | significant decrease of DCF fluorescence | arrest at the G1/S interface | did not have major effects on hemoglobin production | less than 20% | did not result in statistically significant changes | –
OO [H2O2, Hydrogen peroxide] | – | – | – | – | – | an order of magnitude higher than that of the untreated control
